Legend:
Plasmodium berghei [1] = experiment: Antimalarial activity against Plasmodium berghei NK65 infected in Swiss mouse assessed as parasitemia at 25 mg/kg, po administered for 4 days and measured on day 5 post infection by Giemsa staining based microscopic analysis (reference value: 100 %); type: functional; settings: time 4 day
How it was run: (§1)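 Modified suppressive test in female Swiss mice infected with P. berghei NK65. Compounds were solubilized in 5% DMSO, diluted in water, and given by gavage. Parasitemia was read on Giemsa-stained blood smears on days 5 and 9 post-infection. Inhibition of parasite multiplication = [(A−B)/A]×100, where A is parasitemia of the water + 5% DMSO group.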

[2] = Selectivity index, ratio of CC50 for human WI-26VA-4 cells to IC50 for chloroquine-resistant ring-stage Plasmodium falciparum W2 infected in human RBC; type: toxicity; settings: read-out: Ratio CC50/IC50
Plasmodium berghei [3] = experiment: Antimalarial activity against Plasmodium berghei NK65 infected in Swiss mouse assessed as parasitemia at 25 mg/kg, po administered for 4 days and measured on day 9 post infection by Giemsa staining based microscopic analysis (reference value: 100 %); type: functional; settings: time 4 day; how it was run: as §1
Plasmodium berghei [4] = experiment: Antimalarial activity against Plasmodium berghei NK65 infected in Swiss mouse assessed as parasitemia at 15 mg/kg, po administered for 4 days and measured on day 9 post infection by Giemsa staining based microscopic analysis (reference value: 100 %); type: functional; settings: time 4 day; how it was run: as §1
Ferriprotoporphyrin IX [5] = experiment: Binding affinity to Fe(III)PPIX (unknown origin) assessed as reduction in hypochromism by UV-Vis spectrophotometric analysis relative to control; settings: concentration not given here
How it was run: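 Soret band (402 nm) absorbance of Fe(III)PPIX in Tris pH 7.5/aqueous DMSO was followed while 0.3 mM compound was titrated in to saturation. The blank was treated the same way to subtract compound absorbance. Hypochromism was taken as the percentage reduction in absorption intensity. Run in triplicate.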

Ferriprotoporphyrin IX [6] = experiment: Binding affinity to Fe(III)PPIX (unknown origin) assessed as association constant by UV-Vis spectrophotometric analysis relative to control
How it was run: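 UV-vis titration against Fe(III)PPIX at pH 7.5. Hemin stock was in DMSO and diluted in aqueous DMSO with 0.2 M Tris buffer pH 7.5. A 0.3 mM compound solution in the same solvent ratio was added in aliquots to 2 mL hemin solution. The blank received the same additions, and its absorbance was subtracted. A at 402 nm (Soret band) was fitted to a 1:1 complexation model by nonlinear least squares to give K. Run in triplicate.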

[7] = Cytotoxicity against human WI26VA4 cells assessed as reduction in cell viability incubated for 48 hrs by MTT assay; type: cell-based
Plasmodium falciparum = experiment: Antimalarial activity against chloroquine-resistant Plasmodium falciparum W2 infected in human RBC assessed as reduction in HRP2 level by ELISA; type: functional, organism-based; settings: W2, Erythrocyte
[8] = (§2) Hemolytic activity against human RBC at 150 uM incubated for 16 hrs by spectrophotometric analysis; type: ADME, cell-based, Erythrocyte; settings: human red blood cells (erythrocytes), read-out: Activity
How it was run: (§3)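 Red blood cells were incubated with compound at 37 °C for 16 h, with 1% saponin as positive and PBS as negative control. Tubes were centrifuged at 2000 rpm for 3 min, and supernatant absorbance was read at 540 nm. Percent hemolysis was calculated relative to the saponin and PBS mean absorbances. Means were compared by ANOVA with Tukey test.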

Plasmodium berghei [9] = experiment: Antimalarial activity against Plasmodium berghei NK65 infected in Swiss mouse assessed as parasitemia at 15 mg/kg, po administered for 4 days and measured on day 5 post infection by Giemsa staining based microscopic analysis (reference value: 100 %); type: functional; settings: time 4 day; how it was run: as §1
Plasmodium berghei [10] = experiment: Antimalarial activity against Plasmodium berghei NK65 infected in Swiss mouse assessed as parasitemia at 5 mg/kg, po administered for 4 days and measured on day 9 post infection by Giemsa staining based microscopic analysis (reference value: 100 %); type: functional; settings: time 4 day
How it was run: (§4)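 Modified Peters 4-day suppressive test in female Swiss mice infected with P. berghei NK65. Dosing was by gavage, with compounds dissolved in 5% DMSO and diluted in water. Parasitemia was read on Giemsa-stained blood smears. Inhibition of parasite multiplication = [(A−B)/A]×100, where A is the water + 5% DMSO group and B the treated group; both are group mean parasitemias.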

Plasmodium berghei [11] = experiment: Antimalarial activity against Plasmodium berghei NK65 infected in Swiss mouse assessed as parasitemia at 5 mg/kg, po administered for 4 days and measured on day 5 post infection by Giemsa staining based microscopic analysis (reference value: 100 %); type: functional; settings: time 4 day; how it was run: as §4
Erythrocyte = experiment: as §2; type: ADME, cell-based; settings: erythrocyte, 16 h, 150 µM; how it was run: as §3
Plasmodium berghei [12] = experiment: Antimalarial activity against Plasmodium berghei NK65 infected in Swiss mouse assessed as parasitemia at 10 mg/kg, po administered for 4 days and measured on day 5 post infection by Giemsa staining based microscopic analysis (reference value: 100 %); type: functional; settings: time 4 day; how it was run: as §1
Plasmodium berghei [13] = experiment: Antimalarial activity against Plasmodium berghei NK65 infected in Swiss mouse assessed as parasitemia at 10 mg/kg, po administered for 4 days and measured on day 9 post infection by Giemsa staining based microscopic analysis (reference value: 100 %); type: functional; settings: time 4 day; how it was run: as §1

| SMILES | selectivity ratio [2] | CC50 at 48 h [7] [µM] | IC50 (Plasmodium falciparum) [µM] | hemolysis at 16 h, 150 µM [8] [%] | also measured |
| --- | --- | --- | --- | --- | --- |
| Oc1ccc(/C=N/CCNc2ccnc3cc(Cl)ccc23)c(O)c1 | 990 | 171 | 0.172 | < 10 | Activity (Plasmodium berghei [1]): 93.7%; Activity (Plasmodium berghei [3]): 41.01%; Activity (Plasmodium berghei [4]): 40.13%; inhibition (Ferriprotoporphyrin IX [5]): 50.4%; log K (Ferriprotoporphyrin IX [6]): 4.77; Activity (Plasmodium berghei [9]): 71.15% |
| Oc1ccccc1/C=N/CCNc1ccnc2cc(Cl)ccc12 | 97.4 | 25.3 | 0.26 | < 10 | – |
| Oc1cc(O)cc(/C=N/CCNc2ccnc3cc(Cl)ccc23)c1 | 387 | 79.3 | 0.205 | < 10 | – |
| COc1cc(/C=N/Nc2ccnc3cc(Cl)ccc23)ccc1O | 45.8 | 10.8 | 0.235 | < 10 | – |
| Oc1ccc(/C=N/CCNc2ccnc3cc(Cl)ccc23)cc1 | 802 | 130 | 0.162 | < 10 | – |
| C[C@@H]1CC[C@H]2[C@@H](C)C(=O)O[C@@H]3O[C@@]4(C)CC[C@@H]1[C@]32OO4 [ARTEMISININ] | – | – | – | – | Activity (Plasmodium berghei [10]): 96.64%; Activity (Plasmodium berghei [11]): 94.9% |
| Oc1ccc(/C=N/Nc2ccnc3cc(Cl)ccc23)c(O)c1 | 30.9 | 7.27 | 0.235 | < 10 | – |
| O=Cc1ccc(/C=N/CCNc2ccnc3cc(Cl)ccc23)cc1 | 861 | 138 | 0.16 | – | – |
| O=C(O)c1ccc(/C=N/CCNc2ccnc3cc(Cl)ccc23)cc1 | > 195 | > 28.3 | 0.145 | < 10 | Activity (Plasmodium berghei [4]): 21.67%; Activity (Plasmodium berghei [9]): 72.64% |
| CC1(C)[C@@H](O[C@@H]2OC[C@H](O[C@@H]3OC[C@@H](O)[C@H](O)[C@H]3O)[C@H](O[C@H]3O[C@H](CO)[C@@H](O)[C@H](O)[C@H]3O)[C@H]2O[C@@H]2O[C@H](CO)[C@@H](O)[C@H](O)[C@H]2O[C@H]2O[C@H](CO)[C@@H](O)[C@H](O)[C@H]2O)CC[C@]2(C)[C@H]3CCC45OCC6(CC[C@@](C)(C=O)C[C@@H]64)[C@H](O)C[C@@]5(C)[C@]3(C)CC[C@@H]12 (some centres undefined) [SAPONIN] | – | – | – | – | Activity (Erythrocyte): Toxic |
| O=C(O)c1ccc(/C=N/Nc2ccnc3cc(Cl)ccc23)cc1 | 245 | 82 | 0.335 | < 10 | – |
| Oc1cc(O)cc(/C=N/Nc2ccnc3cc(Cl)ccc23)c1 | 20.6 | 12.9 | 0.625 | < 10 | – |
| CCN(CC)CCCC(C)Nc1ccnc2cc(Cl)ccc12 (centres undefined) [CHLOROQUINE] | – | > 19.4 | – | – | Activity (Plasmodium berghei [12]): 94.04%; Activity (Plasmodium berghei [13]): 41.27%; Activity (Erythrocyte): Non-Toxic |
